# Measurements pooled from the literature.
# Lines come from different studies, so protocols differ.
# LATS2: Serine/threonine-protein kinase LATS2 (LATS2, Homo sapiens, UniProt Q9NRM7)
# AKR1B1: Aldo-keto reductase family 1 member B1 (AKR1B1, Homo sapiens, UniProt P15121)
Structure (SMILES),target,assay,IC50
OC1(c2ccc(-c3ccnc4[nH]cc(F)c34)cc2)CCNC1 (stereo not drawn),LATS2,"enzyme activity, inhibitor, radiometric",0.0084 µM
COc1c(Cl)cccc1Nc1c(-c2ccncc2OC[C@@H]2COCCO2)[nH]c2c1C(=O)NCC2,"Tyrosine-protein kinase Lck, phosphorylated (LCK, Homo sapiens, UniProt P06239)","enzyme activity, inhibitor, TR-FRET",1.13 µM
COc1cc(/C=N/NC(=S)N/N=C/c2ccc(Cl)cc2)ccc1Oc1ccnc2cc(Cl)ccc12,AKR1B1,"enzyme activity, inhibitor, absorbance",14.9 µM
Cc1cc(-c2ccnc3[nH]cc(F)c23)cc(F)c1[C@@]1(O)[C@H](C)CN(C2CCS(=O)(=O)CC2)C[C@@H]1C,LATS2,"target engagement in cells, BRET",0.036 µM
Cc1cn([C@H]2C[C@H](OP(=O)(O)OC[C@H]3O[C@@H](n4cc(C)c(=O)[nH]c4=O)C[C@@H]3O)[C@@H](COP(=O)(O)OP(=O)(O)O)O2)c(=O)[nH]c1=O,"dgt (Salmonella enterica, UniProt A0A5H6DAK1)","enzyme activity, inhibitor",19.7 µM
O=C(O[C@@H]1[C@@H](O)[C@H](Oc2cc(O)c3c(c2)O[C@H](c2ccccc2)CC3=O)O[C@@H]2COC(=O)c3cc(O)c(O)c(O)c3-c3c(cc(O)c(O)c3O)C(=O)O[C@@H]12)c1cc(O)c(O)c(O)c1,"Thioredoxin domain-containing protein 5 (TXNDC5, Homo sapiens, UniProt Q8NBS9)","enzyme activity, inhibitor, fluorescence",3.9 µM
O=C(NC1CCC2(CCCC2)CC1)c1ccc(-c2ccccc2)cc1,"Transient receptor potential cation channel subfamily M member 8 (TRPM8, Homo sapiens, UniProt Q7Z2W7)","ion current, patch clamp",0.106 µM
COc1cc(/C=N/NC(=S)NN=Cc2ccc([N+](=O)[O-])o2)ccc1Oc1ccnc2cc(Cl)ccc12,AKR1B1,"enzyme activity, inhibitor, absorbance",7.85 µM
Cc1cc(-c2cc(O)ccc2Cl)cc2nnc(Nc3ccc(OCCN4CCCC4)cc3)nc12,"Tyrosine-protein kinase Lck (LCK, Homo sapiens, UniProt P06239)",cell-free assay,0.000292 µM
COc1cc(/C=N/NC(=S)NN=Cc2scnc2C)ccc1Oc1ccnc2cc(Cl)ccc12,AKR1B1,"enzyme activity, inhibitor, absorbance",17.8 µM
Nc1cnccc1Nc1ccc(Cl)c(Cl)c1,"Endonuclease 8-like 1 (NEIL1, Homo sapiens, UniProt Q96FI4)","enzyme activity, inhibitor",> 100 µM
Cc1cc(-c2ccnc3[nH]cc(F)c23)cc(F)c1[C@@]1(O)[C@H](C)CN(C(=O)CN)C[C@@H]1C,LATS2,"enzyme activity, inhibitor, radiometric",0.0026 µM
COc1cc(/C=N/NC(=S)NN=Cc2ccncc2)ccc1Oc1ccnc2cc(Cl)ccc12,AKR1B1,"enzyme activity, inhibitor, absorbance",9.92 µM
OC1(c2ccc(-c3ccnc4[nH]cc(F)c34)cc2)CCCNCC1 (stereo not drawn),LATS2,"enzyme activity, inhibitor, radiometric",0.012 µM
CC(C)C[C@H](NP(=O)(O)O[C@@H]1O[C@@H](C)[C@H](O)[C@@H](O)[C@H]1O)C(=O)N[C@@H](Cc1c[nH]c2ccccc12)C(=O)O,"Neprilysin (MME, Homo sapiens, UniProt P08473)","enzyme activity, inhibitor",0.575 µM
